Experimental data from PMC4306959 (Scientific Reports, 2015).

How the values were obtained:
JNK3 = conditions: cited from earlier work
JNK2 = conditions: cited from earlier work
JNK3α1L144I = JNK3α1L144I (Homo sapiens, UniProt P53779, L144I); test: HTRF enzyme inhibition assay, JNK3 L144I mutant; assay type: biochemical; conditions: read-out: Km value of ATP for JNK3 L144I
How it was run: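 Human JNK3 39–402 L144I, made by PCR mutagenesis and expressed like WT, activated for 2 h at 30°C with MKK4/MKK7 (100 nM each) in HEPES pH 7.5, MgCl2, DTT, 200 μM ATP; activation checked by MS and Western. HTRF at 0.75 nM enzyme, 0.5 μM biotinylated FL-ATF-2, 1.25 μM ATP, 1 h. Top concentration 10,000 nM.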

JNK3α1L144I, sequence (P53779 39-402 L144I): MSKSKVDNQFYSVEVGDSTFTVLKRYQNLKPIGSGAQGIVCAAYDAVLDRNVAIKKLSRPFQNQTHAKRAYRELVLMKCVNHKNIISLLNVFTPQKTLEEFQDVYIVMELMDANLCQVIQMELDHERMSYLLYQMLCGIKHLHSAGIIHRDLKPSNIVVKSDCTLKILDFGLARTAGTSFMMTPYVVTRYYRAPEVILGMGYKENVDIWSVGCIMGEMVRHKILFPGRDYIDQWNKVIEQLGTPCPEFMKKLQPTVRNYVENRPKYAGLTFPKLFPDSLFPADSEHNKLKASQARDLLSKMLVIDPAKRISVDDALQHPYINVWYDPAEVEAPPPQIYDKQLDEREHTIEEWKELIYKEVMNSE

| Compound | Selectivity for JNK3 compared to JNK1 (JNK3) [fold] | Selectivity for JNK2 compared to JNK1 (JNK2) [fold] | Km (JNK3α1L144I) [µM] |
| --- | --- | --- | --- |
| Cn1c(NC[C@@H](N)Cc2ccccc2)nc(-c2ccncc2)c(-c2ccc3ccccc3c2)c1=O [AMG-548] | 188 | 294 |  |
| Nc1ncnc2c1ncn2[C@@H]1O[C@H](COP(=O)(O)OP(=O)(O)OP(=O)(O)O)[C@@H](O)[C@H]1O [ATP] |  |  | 2.9 |
